Data as given in article PMC5995301 (International Journal of Nanomedicine, 2018).

What was measured:
A549 cells = experiment: In vitro wound-healing assay, A549 cells; type: cell-based, human; settings: 48 h
Outline: (§1)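 Cells were plated at 3×10^4 cells/well on collagen-coated plates, LLC in DMEM and A549 in RPMI, each with 10% FBS. They were grown 48 h at 37°C to near-confluence. A wound maker scratched the monolayer, which was washed twice with PBS pH 7.4. Cells were then exposed to test compound at 0.01–10 μg/mL PMX-equivalent for 48 h at 37°C. Phase-contrast images every 12 h; automated edge-detection mask gave the area.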

[1] = In vivo pharmacokinetic study in rats; settings: Sprague Dawley, rat, plasma, po, 20 mg/kg
[2] = Parallel artificial membrane permeability assay; type: in vitro ADME; settings: PAMPA, pH 6.8
Outline: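 Donor wells held test compound diluted in PBS pH 6.8 to 200 μg/mL PMX-equivalent; acceptor wells held PBS pH 6.8. Plates were incubated 5 h at room temperature, then donor and acceptor were both sampled. Permeated PMX was quantified by HPLC at 254 nm.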

[3] = system: Lewis lung carcinoma (LLC) cells; experiment: In vitro cytotoxic effect; type: cell-based; settings: 48 h, read-out: Cell viability
Outline: (§2)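 Cells were seeded at 5×10^3 cells/well and grown 24 h at 37°C. LLC cells were grown in DMEM with 10% FBS and A549 cells in RPMI with 10% FBS. Cells were exposed to serially diluted test compound at 0.01–10 μg/mL PMX-equivalent for 48 h. WST-8 (CCK-8) was added for 2 h and absorbance read at 450 nm. Viability is % of untreated cells; mean ± SD, n=6.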

[4] = In vitro permeability across a Caco-2 cell monolayer; type: in vitro ADME; settings: human
Outline: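 Caco-2 monolayers were grown on Transwell inserts (0.4 μm pores, 1.12 cm2). Test compound was applied. Transported samples were filtered (0.45 μm PVDF), and drug in them was quantified by HPLC-UV. The apparent permeability coefficient was calculated from the transported amount.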

In vitro drug release = type: physicochemical; settings: basket 100 rpm
[5] = system: human lung carcinoma (A549) cells; experiment: In vitro cytotoxic effect; type: cell-based
Outline: as §2

LLC tumor-bearing mice = experiment: In vivo tumor growth inhibition in LLC tumor-bearing mice; design: species or system C57BL/6 mice
Outline: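 Female C57BL/6 mice (20–25 g) received 1×10^6 LLC cells in 100 μL PBS pH 7.4 subcutaneously in the flank. At 80–100 mm3, mice were randomised into groups of 10 (untreated, oral daily, or IV once-weekly 20 mg/kg PMX in water). Oral groups were fasted 4 h before and 2 h after dosing. Calipers measured tumors every 3 days for 21 days; volume = a2×b×0.52. Mean ± SD, n=10.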

LLC cells = experiment: In vitro wound-healing assay, LLC cells; type: cell-based; settings: equivalent to 0.5 μg/mL (0.84 μM) PMX, 48 h
Outline: as §1

[6] = once-weekly IV 20 mg/kg PMX, 3 weeks

| half-life [1] [h] | Papp at 5 h, 200 μg/mL [2] [×10⁻⁶ cm/s] | Papp at 5 h, 100 μg/mL [4] [×10⁻⁶ cm/s] | Drug dissolved within 15 min (In vitro drug release; 0.1 N HCl pH 1.2, 37°C) | Drug released within 15 min (In vitro drug release; phosphate buffer pH 6.8, 37°C) | Compound | Inhibition of cell proliferation/migration, fold higher than control cells (A549 cells; equivalent to 0.5 μg/mL (0.84 μM) PMX) [fold] | Wound recovery rate (A549 cells; equivalent to 1 μg/mL (1.67 μM) PMX) | viability at 0.08 µM [3] [%] | viability at 0.84 µM [3] [%] | viability at 5 µg/mL [3] [%] | viability at 8.37 µM ([5]; Homo sapiens, A549, 48 h, read-out: Cell viability) [%] | Reduction in tumor volume and mass vs control mice (LLC tumor-bearing mice; once-a-day oral 20 mg/kg PMX in water, 21 days) | Tumor volume lower than control group (LLC tumor-bearing mice; [6]) [%] | Tumor volume lower than oral PMX group (LLC tumor-bearing mice; [6]) [%] | Relative wound recovery (LLC cells) | Cell viability after the addition of excipient alone ([5]; A549 cells, excipient alone, amount matching the same molar concentration of PMX) [%] |
| --- | --- | --- | --- | --- | --- | --- | --- | --- | --- | --- | --- | --- | --- | --- | --- | --- |
| 7.03 ± 1.61 | 0.665 ± 0.207 | 0.498 ± 0.096 | More than 90% | More than 90% | Nc1nc2[nH]cc(CCc3ccc(C(=O)N[C@@H](CCC(=O)O)C(=O)O)cc3)c2c(=O)[nH]1 [PMX, N-[4-[2-(2-amino-3,4-dihydro-4-oxo-7H-pyrrolo[2,3-d]pyrimidin-5-yl)-ethyl]-benzoyl]-L-glutamic acid] | 1.28 | 54.0%±5.09% | < 80 | 45.4 | 29.8 | 52.2 | did not show significant reductions in the tumor volume and mass | 49 | 46 | 57.5%±5.76% |  |
|  |  |  |  |  | 2-hydroxypropyl-beta-cyclodextrin [HP-beta-CD] |  |  |  |  |  |  |  |  |  |  | > 80 |
